From PubChem BioAssay
RAD54 inh: blocks human RAD54 Holliday junction branch migration | Q92698 | FAM/BHQ fluorescence | inhibition, % at 10.4 µM | 360,000 compounds, 0.14% hits | AID 602329;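 active means mean normalized replicate activity at least 40 and at least half of replicates scoring 40 or more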;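 further: 0% = median of neutral control wells and 100% = median of positive control wells; inhibitors cause a drop in the FAM fluorescence signal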
PDI inh: PDI (human) enzyme inhibition. 350,000 compounds, 0.052% hits. P07237. PDI insulin aggregation turbidity, A650, 90 min. inhibition, % at 10 µM;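 active means mean inhibition across replicates of 30% or more, whatever share of single replicates reach that level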
Target sequence (P07237 whole entry, looked up): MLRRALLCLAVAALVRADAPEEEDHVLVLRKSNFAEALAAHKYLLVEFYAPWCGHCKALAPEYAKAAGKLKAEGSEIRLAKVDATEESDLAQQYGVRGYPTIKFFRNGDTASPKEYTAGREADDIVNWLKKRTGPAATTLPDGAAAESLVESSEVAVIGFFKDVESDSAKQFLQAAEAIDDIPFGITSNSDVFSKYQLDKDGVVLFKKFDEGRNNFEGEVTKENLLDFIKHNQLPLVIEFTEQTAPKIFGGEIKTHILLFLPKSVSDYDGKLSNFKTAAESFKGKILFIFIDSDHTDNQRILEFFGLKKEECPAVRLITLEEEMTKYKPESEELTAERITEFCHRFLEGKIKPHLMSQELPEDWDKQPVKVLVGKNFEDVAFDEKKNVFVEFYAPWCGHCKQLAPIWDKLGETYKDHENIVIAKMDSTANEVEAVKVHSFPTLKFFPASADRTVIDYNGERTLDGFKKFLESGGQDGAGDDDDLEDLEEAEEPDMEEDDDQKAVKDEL
RAD52 inh: blocks human RAD52 DNA annealing; P43351; recombinant RAD52 DNA annealing, FRET fluorescence; inhibition, % at 18.7 µM; 360,000 compounds, 0.46% hits;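 active means every replicate showing at least 50% inhibition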
ERp5 block: ERp5 (human) disulfide isomerase inhibition. Q15084. ERp5 insulin aggregation, absorbance 650 nm, 90 min. inhibition, % at 9.99 µM. 350,000 compounds, 0.05% hits;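 active means mean replicate inhibition above about 25%, with every replicate also reaching it, limit read from the data, passing the limit was not always enough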
CAL PDZ FP-1: inhibitors of human CAL PDZ peptide binding. Q9HD26. purified CAL PDZ, TMR-peptide fluorescence polarization, 1 h. inhibition, % at 24.9 µM. 300,000 compounds, 0.92% hits. AID 602252;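 active means mean inhibition of at least 30% with at least half of replicates also reaching 30%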;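 further: 0% = DMSO neutral control and 100% = excess unlabeled competitor peptide PRC23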
CAL PDZ FP-2: inhibitors of human CAL PDZ peptide binding; Q9HD26; purified CAL PDZ, TMR-peptide fluorescence polarization, 1 h; inhibition, % at 20 µM; 330,000 compounds, 0.02% hits;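 active means highest replicate inhibition of at least 40%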;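 further: plate controls were DMSO neutral control wells for no effect and unlabeled competitor peptide control wells for full effect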
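Material: tagged CAL PDZ domain; buffer or medium: 25 mM sodium phosphate pH 7.4, 150 mM NaCl, TCEP, IgG, Thesit; compound dosing: single point, 20 µM; schedule: 1 h incubation at room temperature before polarization reading; measured by: FP readout, S and P plane fluorescence; read-out basis: percent inhibition from loss of millipolarization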
* = called active by the depositor; x = not tested or not shown; + = active, no number; ! = not confirmed by another sample. Hits are enriched below; roughly 1% of the tested compounds scored in any of these assays.

SMILES | RAD54 inh | PDI inh | RAD52 inh | ERp5 block | CAL PDZ FP-1 | CAL PDZ FP-2
O=c1cc[nH]c2ccc(Cl)cc12 | 8 | 8 | -4 | 0 | 1 | 0
CCc1nnc(NC(=O)CCS(=O)(=O)Cc2ccccc2)s1 | 4 | 1 | 3 | -1 | 0 | -2
OC(c1ccccc1)(c1ccccc1)C1CCN(CCCOc2cc(F)cc(F)c2)CC1 | x | x | -2 | 4 | x | x
C[C@@H]1CN([C@@H](C)CO)S(=O)(=O)c2ccc(C#Cc3ccc(F)cc3)cc2O[C@H]1CN(C)C | -2 | x | 21 | 4 | x | x
O=C(OCc1csc(-c2ccccc2)n1)C1=NN(c2ccccc2)C(=O)CC1 | -6 | -1 | -23 | -7 | 31* | 0
COc1ccccc1NC(=O)N1CC(=O)N2[C@@H](CO)[C@H](c3ccc(C#Cc4ccccc4)cc3)[C@@H]2C1 | x | x | -8 | 4 | x | x
COCC(C)N1CCC(Oc2cccc(C(=O)NCCc3ccccc3)c2)CC1 (centres undefined) | -12 | 9 | -15 | -4 | 49* | 0
Cc1cc(C(=O)COc2ccccc2C(N)=O)c(C)n1C1CC1 | x | 1 | -5 | 0 | 0 | -5
CC(NC(=O)C(=O)N/N=C\c1ccc([N+](=O)[O-])cc1)c1ccccc1 (centres undefined) | x | 2 | -9 | 4 | 40* | 0
COc1ccc(C)cc1-n1c(=O)c2ccccc2c2ccccc2c1=O | x | -2 | -12 | 1 | + | -1
CC(C)c1cc(O)c(-c2ccccc2)c(=O)n1-c1ccc(Cl)cc1 | -12 | -5 | -1 | -6 | -6 | 0
Cc1ccc(-c2ccc(C3[C@H]4CNC[C@@H]3N4S(=O)(=O)c3cccc(C)c3)cc2)cc1 (some centres undefined) | x | x | 54*! | -5 | x | x
O=C(NC(N1CCCC1)C(Cl)(Cl)Cl)c1ccccc1 (centres undefined) | 9 | -8 | x | x | -4 | 0
COc1ccc(-c2noc(-c3ccccc3C(=O)NCC3CCCO3)n2)cc1 (centres undefined) | x | 0 | -9 | 1 | 70* | -1
OC[C@@H]1CC[C@@H]2O[C@H](CCc3ccc(C#CCc4ccccc4)cc3)[C@@H](n3cc(-c4ccccc4)nn3)C[C@@H]2O1 | x | x | 9 | -5 | x | x
CN1C(=O)CCC1(O)c1ccccc1 (centres undefined) | -4 | 3 | x | x | 1 | -1
CC(C)c1c(Cl)c(O)c(-c2ccccc2)c(=O)n1-c1ccc(F)cc1 | x | -3 | x | x | 38* | 0
O=C(COC(=O)/C=C/c1ccc(Cl)c(Cl)c1)NC1CCS(=O)(=O)C1 (centres undefined) | 0 | -2 | -7 | 4 | 64* | -1
C[C@H](CO)N1C[C@H](C)[C@H](CN(C)Cc2ccccc2)Oc2ccc(NC(=O)Nc3ccc(C(F)(F)F)cc3)cc2CC1=O | -4 | x | 6 | -1 | x | x
CCCCNS(=O)(=O)c1ccc2nc(SCC(N)=O)[nH]c2c1 | x | 0 | -17 | -2 | -4 | 1
Cn1c2ccccc2c2n[nH]c(=S)nc21 | -9 | 18 | -9 | -3 | x | 0
CC1CN(C(=O)c2cc(S(=O)(=O)N3CCCCC3)ccc2Cl)CC(C)O1 (centres undefined) | -9 | -1 | -8 | -3 | 39* | 0
CCOc1ccc(N2CC(C(=O)Nc3cccc(S(=O)(=O)NC4=NCCC4)c3)CC2=O)cc1 (centres undefined) | x | 4 | -29 | -1 | 45* | -5
CC1CCN(CCn2c(=S)[nH]c3cc4c(cc3c2=O)OCO4)CC1 | 14 | -3 | 4 | 2 | -5 | -3
C[C@@H]1CCCCO[C@@H](CN(C)S(=O)(=O)c2cccs2)[C@@H](C)CN([C@@H](C)CO)C(=O)c2cc(NS(=O)(=O)c3cn(C)cn3)ccc2O1 | 2 | x | 111* | -8 | x | x
SMILES | RAD54 inh | PDI inh | RAD52 inh | ERp5 block | CAL PDZ FP-1 | CAL PDZ FP-2
O=[N+]([O-])c1ccc(Sc2nccn2Cc2ccccc2)cc1 | 3 | 0 | x | x | 30* | 0
COCCOc1cc2ncnc(N3CCC(C(=O)O)CC3)c2cc1OCCOC | x | 6 | -10 | 2 | 164* | 0
COc1ccc(-c2cc3c(=O)n(CC(=O)NCc4ccc(C)cc4)ncn3n2)cc1 | 3 | x | -2 | -2 | 12 | 1
COc1cc(C(=O)NC2CCN(C)CC2)ccc1Nc1ncc2c(n1)N(Cc1ccccc1)CCC(=O)N2C | 31 | -7 | 70* | 13 | -2 | 1
NC(=S)NNc1cc(Cl)cc(Cl)c1 | 6 | 10 | x | x | 97* | x
CCOC(=O)C(/C=N/c1cc(C)nn1-c1ccccc1)=C(\C)O | 18 | -2 | x | x | 61* | -2
Cc1ccc(N2CC(C(=O)NC3=NCCS3)CC2=O)cc1C (centres undefined) | 2 | -10 | x | x | -13 | 0
O=C(CCN1CCOCC1)Nc1cc(C(=O)Nc2ccccc2F)ccc1N1CC2CC(C1)c1cccc(=O)n1C2 (centres undefined) | 0 | 3 | -7 | -6 | 69* | -1
COc1cccc(NC(=O)Nc2ccc3c(c2)C(=O)N(C)C[C@@H](OC)[C@@H](C)CN(C)[C@@H](C)CO3)c1 | 5 | x | 88* | 2 | x | x
CO[C@@H]1CN(C)C(=O)c2cc(NC(=O)C3CC3)ccc2OC[C@H](C)N(Cc2ccncc2)C[C@@H]1C | -18 | x | -7 | 0 | x | x
COc1ccc(CN(C)C[C@H]2OCCCC[C@@H](C)Oc3ccc(NS(=O)(=O)c4ccc(Cl)cc4)cc3C(=O)N([C@H](C)CO)C[C@H]2C)cc1 | -12 | x | 55* | 3 | x | x
COCCN1C(=O)N(c2cccc(OC)c2)C(=O)C1CC(=O)Nc1ccc(OC)cc1 (centres undefined) | 3 | -2 | -1 | 1 | -4 | 0
CCOc1ccccc1NC(=O)C1CCN(C(=O)Cc2ccccc2)CC1 | x | 1 | -15 | 1 | 56* | 9
Cc1ccc(S(=O)(=O)Nc2ccc3c(c2)C(=O)N([C@H](C)CO)C[C@@H](C)[C@H](CN(C)S(=O)(=O)c2ccccc2)O3)cc1 | 2 | x | 11 | 4 | x | x
Cc1cccc(NC(=O)c2sccc2-n2cccc2)c1C | -8 | 5 | -10 | 4 | 32* | x
O=c1c(O[C@@H]2O[C@H](CO)C(O)C2O)c(-c2ccc(O)c(O)c2)oc2cc(O)cc(O)c12 (some centres undefined) | 4 | 41* | x | x | -6 | -2
NCC(O)COCCC12CC3CC(CC(C3)C1)C2 (centres undefined) | 4 | 0 | x | x | 39* | -2
CSCC(C)N1CCC(n2nccc2NC(=O)CCCc2ccccc2)CC1 (centres undefined) | -31 | -7 | -246 | 4 | 0 | -2
CN(C)CCCN(C(=O)c1ccc(C(=O)c2ccccc2)cc1)c1nc2c(F)cccc2s1 | 21 | -10 | 36 | -6 | -5 | -7
COc1ccc(C(C)(C)C)cc1NC(=O)COC(=O)C1=NNC(=O)CC1 | -4 | -4 | 5 | -9 | 133* | 0
C[C@H](NC(=O)[C@H]1[C@H](CO)[C@H]2Cn3c(cccc3=O)[C@H]2N1CC1CCCCC1)c1ccccc1 | x | x | -9 | 2 | x | x
Cc1ccc(NS(=O)(=O)c2ccc(Cl)c(N=Nc3c(O)[nH]c(=O)[nH]c3=O)c2)cc1Cl | -3 | 13 | -10 | 3 | 31* | 0
